Screening data: PubChem, several laboratories
The list is not random: actives were taken first. Their share in the collection is about 3.4%.
MC4R barr agon – agonists of human melanocortin 4 receptor (MC4R) beta-arrestin; P32245; U2OS MC4R beta-arrestin complementation, luminescence; percent of melanotan II response, DMSO zero; activation, % at 8.9 µM; hit rate 0.98% among 360,000;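 active = activation above a per-plate cutoff, the mean activation of sample wells on that plate plus 3 SD, cut at about 8% in these data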
TMEM16A act – activators or potentiators of mouse TMEM16A chloride channel; hit rate 0.3% among 340,000; Q8BHY3; HEK293 TMEM16A/YFP-H148Q/I152L, iodide quench fluorescence; active compounds read low; B-score at 10 µM;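 active = fluorescence-ratio B-score plate-corrected deviation score at least 3 library SD below zero, with starting fluorescence score within 5 deviations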;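 note: channel opened by trigger with iodide after compound preincubation; score built on the fluorescence ratio of max minus min over baseline; more negative score means more quench and so TMEM16A activation or potentiation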
ANO1 block – mouse TMEM16A channel inhibition, primary screen | HEK293 TMEM16A/YFP iodide influx fluorescence, ionomycin | normalized B-score (activity score, 25-100; higher = stronger inhibition) at 10 µM | hit rate 1.2% among 310,000;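 active = ratio plate-corrected score three or more library SD toward inhibition, starting fluorescence score within five deviations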;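 note: score derived from kinetic fluorescence span divided by baseline fluorescence per well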
MC4R antagonist – human MC4R antagonism in cAMP assay. P32245. MC4R-expressing cells, MTII-stimulated cAMP, LANCE TR-FRET. inhibition, % at 6.5 µM. hit rate 0.48% among 360,000;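 active = inhibition above its plate's cutoff, the mean of tested wells on that plate plus 3 SD, cut at about 29% in these data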
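Material – human MC4R-expressing U2OS cells · Repeats – no replicates · Detection – TR-FRET with Eu-cAMP and labeled anti-cAMP, 671 nm · Times – compound 30 min, challenge 1 h, detection 1 h · Compound – single nominal compound dose of 6.5 µM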
beta cell repl – inducers of beta-cell replication in MIN6 cells | MIN6 cells proliferation, ATPlite luminescence, 48 h; cells starved in 0.2% serum; 100% = growth in 10% serum | proliferation, % at 10 µM | hit rate 0.29% among 330,000;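 active = compounds whose signal lies at least 3.5 SD above the mean of all wells on their plate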
HTR2A ag – agonists of mouse serotonin 5-HT2A receptor (HTR2A). P35363. CHO-K1 mHTR2A beta-arrestin complementation, luminescence; percent of 30 µM serotonin response. activation, % at 7.6 µM. hit rate 0.66% among 360,000. AID 624169;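 active = activation above a run cutoff, the mean activation of all tested compounds plus 3 SD, cut at about 14% in these data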
MC4R barr ag – human MC4R beta-arrestin agonism confirmation. shares compounds with MC4R barr agon. U2OS MC4R beta-arrestin recruitment, luminescence; scaled DMSO 0%, Melanotan II 100%. activation, % at 8.9 µM. hit rate 31% among 2,400. AID 602192;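 active = mean activation across replicates above the hit cutoff set in the earlier primary screen, cut at about 8% in these data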
MOR DOR agonist – counter-screen for MC4R agonists: agonists of mu-delta opioid heterodimer; shares compounds with MC4R barr agon; U2OS PathHunter beta-arrestin, beta-gal luminescence; percent of deltorphin B response, DMSO zero; activation, % at 9.2 µM; hit rate 5.8% among 2,400;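 active = mean activation across replicates exceeds the hit threshold derived in the earlier primary screen, cut at about 18% in these data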
TMEM16A reconf – reconfirmed blocker of mouse TMEM16A calcium-activated chloride channel | HEK293 TMEM16A/YFP-H148Q, iodide quench fluorescence; ionomycin added to raise cell calcium | hit rate 39% among 2,300 | inhibition, % at 10 µM | shares compounds with ANO1 block;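 active = mean duplicate percent inhibition, scaled so buffer wells are 0 and the reference blocker 100, over three buffer SD above buffer mean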
TMEM16A Ca cntr – counter-screen for TMEM16A inhibitors: effect on calcium mobilization | TMEM16A/YFP HEK293, Fluo4 calcium mobilization | hit rate 2% among 2,300 | AID 652231 | shares compounds with ANO1 block | calcium response (% of ionomycin), % at 10 µM;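 active = duplicate-averaged calcium signal over 20% of the ionomycin maximum, relative to buffer baseline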;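 note: each well's signal is peak minus trough fluorescence divided by its pre-addition baseline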
YFP-HEK293 quench – acts in parental YFP-HEK293 cells lacking TMEM16A, counter-screen | AID 652233 | YFP ratio F(max-min)/F0 at 10 µM | iodide YFP quench, ionomycin | shares compounds with ANO1 block | 2,300 tested, under 10 active;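 active = yellow fluorescent protein signal ratio exceeding the buffer control mean by over 5 SD of those controls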;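 note: ratio is mean of duplicate wells from kinetic YFP trace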
ClC-1 rat inh – rat ClC-1 inhibition, TMEM16A specificity screen | shares compounds with ANO1 block | 2,300 tested, under 10 active | ratio percent, % at 10 µM | CHO ClC-1-YFP, iodide influx fluorescence quench; iodide control reads 0, buffer control 100 | AID 652236;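 active = duplicate-mean ratio percent above the mean of iodide-only control wells, which defines zero, plus 5 of their SD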;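 note: higher percent means stronger block of ClC-1 iodide influx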
Target sequence (P35524 whole entry, looked up): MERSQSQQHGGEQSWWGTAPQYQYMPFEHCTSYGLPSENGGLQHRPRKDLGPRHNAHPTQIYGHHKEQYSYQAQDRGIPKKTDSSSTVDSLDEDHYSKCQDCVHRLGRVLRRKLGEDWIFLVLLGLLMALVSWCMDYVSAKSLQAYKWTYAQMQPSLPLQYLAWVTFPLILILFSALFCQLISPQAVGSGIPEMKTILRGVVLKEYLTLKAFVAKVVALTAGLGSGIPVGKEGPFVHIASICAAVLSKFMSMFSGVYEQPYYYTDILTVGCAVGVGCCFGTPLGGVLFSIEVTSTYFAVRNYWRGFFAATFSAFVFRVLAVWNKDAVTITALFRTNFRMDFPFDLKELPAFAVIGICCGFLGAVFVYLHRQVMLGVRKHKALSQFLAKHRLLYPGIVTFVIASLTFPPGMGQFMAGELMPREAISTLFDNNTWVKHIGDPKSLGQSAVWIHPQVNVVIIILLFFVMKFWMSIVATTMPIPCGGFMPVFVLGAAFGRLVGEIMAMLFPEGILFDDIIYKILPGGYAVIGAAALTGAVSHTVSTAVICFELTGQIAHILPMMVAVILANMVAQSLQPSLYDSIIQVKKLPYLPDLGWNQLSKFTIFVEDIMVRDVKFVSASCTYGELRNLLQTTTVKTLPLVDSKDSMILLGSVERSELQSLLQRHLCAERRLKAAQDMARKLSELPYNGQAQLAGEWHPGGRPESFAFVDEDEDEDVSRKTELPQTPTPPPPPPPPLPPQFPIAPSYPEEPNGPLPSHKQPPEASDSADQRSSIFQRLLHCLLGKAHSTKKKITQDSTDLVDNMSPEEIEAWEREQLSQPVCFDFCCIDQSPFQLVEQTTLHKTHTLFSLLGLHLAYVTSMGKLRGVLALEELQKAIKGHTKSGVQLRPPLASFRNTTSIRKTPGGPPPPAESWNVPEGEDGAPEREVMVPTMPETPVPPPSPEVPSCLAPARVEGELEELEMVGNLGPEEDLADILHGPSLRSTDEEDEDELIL
MOR ag counter – activates human mu opioid receptor in HTR2A counterscreen | shares compounds with HTR2A ag | activation, % at 9.3 µM | U2OS OPRM1 beta-arrestin PathHunter, luminescence; DMSO 0%, DAMGO 9.3 µM 100% | AID 624380 | hit rate 5.3% among 2,300;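 active = mean activation above the mean of DMSO-only wells plus 3 SD, cut at about 0.5% in these data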
m5-HT2A ag conf – mouse HTR2A agonism confirmed. shares compounds with HTR2A ag. CHO-K1 PathHunter beta-arrestin recruitment, luminescence; DMSO 0%, 30 µM serotonin 100%. activation, % at 7.6 µM. hit rate 19% among 2,300;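 active = mean activation across triplicates above the hit threshold derived in the original primary screen, cut at about 15% in these data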
Numbers stand for hits; i = inactive; nt = no result shown; ! = not confirmed by another sample.

SMILES	MC4R barr agon	TMEM16A act	ANO1 block	MC4R antagonist	beta cell repl	HTR2A ag	MC4R barr ag	MOR DOR agonist	others
Nc1nonc1-n1nnc(C(=O)N/N=C/c2ccc(OCc3ccc(F)cc3)cc2)c1COc1ccccc1	19	i	i	i	i	i	i	i
Cc1sc2ncnc(N3CCC(C(=O)Nc4ccc(Br)cc4Br)CC3)c2c1C	i	i	i	i	i	i	nt	nt
C=CCc1ccc(O)c(-c2cc(CC=C)ccc2O)c1	9.7	i	100	i	i	i	i	i	TMEM16A reconf=31.5%;TMEM16A Ca cntr=i;YFP-HEK293 quench=i;ClC-1 rat inh=i
Cc1cccc(C2CC3(CC(C)(C)NC(=S)N3)Oc3cc(O)ccc32)c1 (centres undefined)	i	i	i	i	i	i	nt	nt
O=[N+]([O-])c1cc(C(F)(F)F)ccc1NCCc1c[nH]c2ccc(O)cc12	14.8	i	25	i	i	i	i	i	TMEM16A reconf=i;TMEM16A Ca cntr=i;YFP-HEK293 quench=i;ClC-1 rat inh=i
O=C(CCCOc1ccc(Cl)cc1Cl)Nc1ncccn1	i	i	i	i	i	i	nt	nt
O=C(Nc1cc(Cl)ccc1Cl)c1ccc(OC(=O)c2ccco2)cc1	13	i	i	i	i	i	i	i
O=C(CN1C(=O)COc2ccccc21)c1ccc(Cl)cc1	i	i	i	i	i	i	nt	nt	TMEM16A reconf=i;TMEM16A Ca cntr=i;YFP-HEK293 quench=i;ClC-1 rat inh=i
O=C(CCN1C(=O)/C(=C/c2ccccc2)SC1=S)Nc1cccnc1	11.2	i	i	i	i	i	i	i
O=C(Nc1ccc(C(F)(F)F)cc1-c1ccccc1)c1ccccc1	13	i	i	i	i	i	i	i
N#Cc1nc(COc2cccc(Cl)c2)oc1NCc1ccco1	i	i	i	i	i	i	nt	nt	TMEM16A reconf=i;TMEM16A Ca cntr=i;YFP-HEK293 quench=i;ClC-1 rat inh=i
Cc1ccc(COc2ccc(/C=N/NC(=O)c3nnn(-c4nonc4N)c3COc3ccc(F)cc3)cc2)cc1	i	i	i	i	i	i	nt	nt
CCOC(=O)c1ccc(S(=O)(=O)N2CCC(C(=O)NCC3COc4ccccc4O3)CC2)cc1 (centres undefined)	i	nt	nt	i	nt	i	nt	nt
N#Cc1c(-c2cccc(Br)c2)cc(-c2cccnc2)nc1N	32.4	i	25	i	i	i	i	i	TMEM16A reconf=25.0%;TMEM16A Ca cntr=i;YFP-HEK293 quench=i;ClC-1 rat inh=i
CCOc1ccc(N=C2NC(=O)S/C2=C\c2ccc(N(C)C)cc2)cc1	i	i	i	i	i	i	nt	nt	TMEM16A reconf=i;TMEM16A Ca cntr=i;YFP-HEK293 quench=i;ClC-1 rat inh=i
O=C(CCS(=O)(=O)Cc1ccccc1F)NCCc1ccc(Cl)cc1	i	i	i	i	i	i	nt	nt
Cc1ccc(S(=O)(=O)N2CCCCC2)cc1NC(=O)c1cnccn1	i	i	nt	i	i	i	nt	nt
COc1ccccc1NC(=O)/C=C/c1cc([N+](=O)[O-])ccc1OC(F)F	i	i	i	i	i	i	nt	nt
CCCN(CCC)Cc1c(C(=O)N/N=C/c2ccc(C)o2)nnn1-c1nonc1N	13	i	i	i	i	i	i	i
O=C(Cn1nnc(-c2ccccc2Cl)n1)N/N=C/c1ccc(-c2cccc(Cl)c2)o1	11	i	i	i	i	i	8.9	i
COc1ccc(NC(=O)CSc2ccc(-c3cccs3)nn2)c(OC)c1	14	i	i	i	i	i	i	i
O=C(/C=C/c1cc([N+](=O)[O-])ccc1OC(F)F)Nc1cccc(OC(F)F)c1	20	i	i	i	i	i	i	i
CCOc1ccc(CCNC(=O)c2cccc(NC3=NC4CS(=O)(=O)CC4S3)c2)cc1OCC (centres undefined)	i	i	i	i	i	i	nt	nt
CC(C)(C)NC(=O)C1c2ccccc2OCC(=O)N1CCCN1CCOCC1 (centres undefined)	nt	nt	nt	nt	nt	i	nt	nt
COc1ccc(-c2csc(C3=C(O)CN(Cc4ccc(Cl)cc4)C3=N)n2)cc1OC	102.5	i	i	i	i	52.6	21.3	i	MOR ag counter=1.7;m5-HT2A ag conf=29.3
SMILES	MC4R barr agon	TMEM16A act	ANO1 block	MC4R antagonist	beta cell repl	HTR2A ag	MC4R barr ag	MOR DOR agonist	others
c1ccc2sc(-n3cc(C4CCCCC4)nn3)nc2c1	nt	nt	nt	nt	nt	i	nt	nt
C1CCC(C(CC2CCCCN2)C2CCCCC2)CC1 (centres undefined)	10.7	i	25!	i	i	i	11.5	i	TMEM16A reconf=i;TMEM16A Ca cntr=i;YFP-HEK293 quench=i;ClC-1 rat inh=i
CCOc1cc(C(=O)NC(C)CCc2ccccc2)cc(OCC)c1OCC (centres undefined)	14	i	i	i	i	i	i	i
CCCN(CCC)CCNC(=O)c1cc2c(-c3ccc(Cl)cc3)nn(C)c2s1	10.6	i	i	i	i	30.3	9.0	i	MOR ag counter=i;m5-HT2A ag conf=50.9
O=C(Cc1ccc(Cl)cc1)NCCc1cnc[nH]1	i	i	i	i	i	i	nt	nt
CN1CCc2c(sc3nc(NCCO)n(-c4cccc(Cl)c4)c(=O)c23)C1	i	i	i	i	i	i	nt	nt
C[C@H](CO)N1C[C@H](C)[C@@H](CN(C)C(=O)Nc2ccc(C(F)(F)F)cc2)Oc2ccc(NC(=O)CCC(F)(F)F)cc2C1=O	i	i	nt	i	i	i	nt	nt
Cc1ccnc(NCc2ccc(Cl)cc2)c1	i	i	i	i	i	i	nt	nt
CCc1cc(-c2[nH]ncc2-c2ccc3c(c2)OCO3)c(O)cc1O	19.4	i	100	i	i	i	i	i	TMEM16A reconf=51.5%;TMEM16A Ca cntr=i;YFP-HEK293 quench=i;ClC-1 rat inh=i
